Reference: ChEMBL document CHEMBL3244020, “Trichloroacetamidines, a new class of positive inotropic agents” (J Med Chem, 1978)
Activity calls are given as the source filed them. The rule behind the calls is not given here.

How the values were obtained:
[1] = Positive inotropic activity in cat heart papillary muscle assessed as concentration required to increase contractile force by 500 mg measured for 5 to 30 mins; format: functional, Felis catus, Muscle tissue
Method in brief: (§1)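 Right-ventricular cat papillary muscles in Krebs–Henseleit at 37 °C, field-stimulated at 1/s (4–10 ms, 6–10 V). Muscles equilibrated about 90 min, until force fell to 25–30% of original. Compound added and force recorded at 5, 10, 20 and 30 min, followed by ouabain 0.5 μg/mL. Positives were retested on three more preparations at ≥3 concentrations. Scored as mg increase in contractile force.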

[2] = test system: Canis familiaris; assay: Positive inotropic activity in Beagle dog assessed as increase in left ventricular contractile force at 1.25 mg/kg, iv measured after 1 hr; format: functional, organism-based; design: dose 1.25 mg/kg; details: Canis lupus familiaris, Heart left ventricle
[3] = Dissociation constant, pKa of the compound; format: physicochemical
Method in brief: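 pKa determined in water or in 30% EtOH–70% H2O, depending on compound.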

[4] = species: Felis catus; assay: Positive inotropic activity in cat heart papillary muscle assessed as increase in contractile force at 1.7 ug/mL measured up to 45 mins; format: functional, tissue-based; details: Muscle tissue
Method in brief: (§2)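 Electrically paced (1/s) right-ventricular cat papillary muscles in Krebs–Henseleit solution at 37 °C. Compound added after force declined to 25–30% of original following about 90 min equilibration. Contractile force followed over time to peak and to end of action. Values are the average of four experiments.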

[5] = test system: Canis familiaris; assay: Positive inotropic activity in Beagle dog assessed as increase in left ventricular contractile force at 5 mg/kg, iv; format: functional, organism-based; design: dose 5 mg/kg; details: Canis lupus familiaris, Heart left ventricle
[6] = Positive inotropic activity in cat heart papillary muscle assessed as increase in contractile force at 0.156 ug/mL measured for 5 to 30 mins; format: functional, Felis catus, Muscle tissue
Method in brief: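 Right-ventricular cat papillary muscles in Krebs–Henseleit solution at 37 °C, paced at 1/s (4–10 ms, 6–10 V square waves). Equilibrated about 90 min; compound added once force had fallen to 25–30% of original (1.5–2 h). Force recorded 5, 10, 20 and 30 min after addition, then ouabain 0.5 μg/mL added. Increase over 20% scored positive. Actives retested on three further preparations at ≥3 concentrations.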

[7] = test system: Canis familiaris; assay: Positive inotropic activity in Beagle dog assessed as increase in left ventricular contractile force at 1.25 mg/kg, iv measured within 5 mins (reference value: 76 g); format: functional, Canis lupus familiaris, Heart left ventricle
[8] = Positive inotropic activity in cat heart papillary muscle assessed as increase in contractile force at 2.5 ug/mL measured for 5 to 30 mins; format: functional, Felis catus, Muscle tissue; method in brief: as §1
[9] = species: Felis catus; assay: Positive inotropic activity in cat heart papillary muscle assessed as increase in contractile force up to 10 ug/mL measured for 5 to 30 mins in presence of beta-adrenergic inhibitor sotalol; format: functional, tissue-based
Method in brief: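 Cat right-ventricular papillary muscle in Krebs–Henseleit at 37 °C, electrically driven at 1/s. Force recorded 5–30 min after compound, in the presence of the β-blocker sotalol at 10 μg/mL. Scored as mg increase in contractile force.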

[10] = species: Felis catus; assay: Positive inotropic activity in heart papillary muscle isolated from reserpine-treated cat assessed as increase in contractile force at 10 ug/mL measured for 5 to 30 mins; format: functional, tissue-based; details: Muscle tissue
Method in brief: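 Cats pretreated with reserpine 0.5 mg/kg ip before papillary muscle isolation. Right-ventricular muscles kept in Krebs–Henseleit at 37 °C, stimulated at 1/s, and force recorded at 5–30 min after compound addition.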

[11] = test system: Canis familiaris; assay: Positive inotropic activity in Beagle dog assessed as increase in left ventricular pressure at 1.25 mg/kg, iv; format: functional, organism-based; design: dose 1.25 mg/kg; details: Canis lupus familiaris, Heart left ventricle
[12] = test system: Canis familiaris; assay: Toxicity in Beagle dog assessed as reduction in mean arterial pressure at 5 mg/kg, iv; format: organism-based, Canis lupus familiaris, Artery; design: dose 5 mg/kg, route intravenous; details: in vivo
[13] = test system: Canis familiaris; assay: Toxicity in Beagle dog assessed as increase in heart rate at 1.25 to 5 mg/kg, iv measured within 2 mins; format: organism-based, Canis lupus familiaris; design: dose 1.25-5 mg/kg, route intravenous; details: in vivo
[14] = Positive inotropic activity in cat heart papillary muscle assessed as increase in contractile force at 10 ug/mL measured for 5 to 30 mins; format: functional, Felis catus, Muscle tissue; method in brief: as §1
[15] = Positive inotropic activity in cat heart papillary muscle assessed as increase in contractile force at 1.7 ug/mL measured for 10 mins (reference value: 855 mg); format: functional, Felis catus, Muscle tissue; method in brief: as §2
[16] = Inhibition of calf heart Na+-K+ dependent ATPase preincubated for 30 mins measured after 10 to 20 mins; design: species or system Bos taurus; details: read-out: I50
Method in brief: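 Partially purified membrane ATPase from calf heart or guinea pig renal cortex. Inhibitor plus enzyme were preincubated 30 min at 10× final concentrations, then added to the otherwise complete assay system. Incubated at 37 °C under air, with aliquots taken at 10 and 20 min. Liberated phosphate measured by the Lowry–Lopez method. I50 came from log inhibitor vs percent inhibition lines, at least three points.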

[17] = Inhibition of calf heart Na+-K+ dependent ATPase after 10 to 20 mins; design: species or system Bos taurus; details: read-out: I50
Method in brief: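 Partially purified membrane ATPase from calf heart or guinea pig renal cortex. Reaction started by final addition of enzyme. Incubated at 37 °C under air, with aliquots taken at 10 and 20 min. Liberated phosphate measured by the Lowry–Lopez method. I50 came from log inhibitor vs percent inhibition lines, at least three points. This was done only where acute inhibition was >50% at 1 × 10⁻³ M.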

[18] = test system: Canis familiaris; assay: Positive inotropic activity in Beagle dog assessed as increase in left ventricular dp/dt maximum at 1.25 mg/kg, iv; format: functional, organism-based; design: dose 1.25 mg/kg; details: Canis lupus familiaris, Heart left ventricle
[19] = test system: Canis familiaris; assay: Toxicity in Beagle dog assessed as effect on mean arterial pressure at 1.25 mg/kg, iv; format: organism-based, Canis lupus familiaris, Artery; design: dose 1.25 mg/kg, route intravenous; details: in vivo

N=C(NCc1c[nH]c2ccccc12)C(Cl)(Cl)Cl
Activity [1]: 1.27 µg/mL | Activity [2]: Active | pKa [3]: 6 | Activity [4]: Active | Activity [5]: Active | Activity [6]: 201 mg | Activity [7]: 125 g | Activity [8]: 201 mg | Activity [9]: Active | Activity [10]: Active | Activity [11]: Active | Activity [12]: Toxic | Activity [13]: Toxic | Activity [14]: >600 mg | Activity [15]: 1375 mg | IC50 [16]: 20 µM | IC50 [17]: 45 µM | Activity [18]: Active | Activity [19]: Non-toxic
